According to ChEMBL document CHEMBL1143217, “Bioisosteric replacement of dihydropyrazole of 4S-(-)-3-(4-chlorophenyl)-N-methyl-N'-[(4-chlorophenyl)-sulfonyl]-4-phenyl-4,5-dihydro-1H-pyrazole-1-caboxamidine (SLV-319) a potent CB1 receptor antagonist by imidazole and oxazole” (2008):
Where a name gives a salt, the structure may show the parent alone.

Key:
[1] = molecular target: Cannabinoid receptor 1 (Homo sapiens) (UniProt P21554); assay: Antagonist activity at human CB1 receptor expressed in CHO cells assessed as forskolin-induced cAMP accumulation per ug of protein at 10 uM in presence of WIN-55212-2; type: functional, cell-based
Cannabinoid receptor 1 (Homo sapiens), sequence (P21554 whole entry): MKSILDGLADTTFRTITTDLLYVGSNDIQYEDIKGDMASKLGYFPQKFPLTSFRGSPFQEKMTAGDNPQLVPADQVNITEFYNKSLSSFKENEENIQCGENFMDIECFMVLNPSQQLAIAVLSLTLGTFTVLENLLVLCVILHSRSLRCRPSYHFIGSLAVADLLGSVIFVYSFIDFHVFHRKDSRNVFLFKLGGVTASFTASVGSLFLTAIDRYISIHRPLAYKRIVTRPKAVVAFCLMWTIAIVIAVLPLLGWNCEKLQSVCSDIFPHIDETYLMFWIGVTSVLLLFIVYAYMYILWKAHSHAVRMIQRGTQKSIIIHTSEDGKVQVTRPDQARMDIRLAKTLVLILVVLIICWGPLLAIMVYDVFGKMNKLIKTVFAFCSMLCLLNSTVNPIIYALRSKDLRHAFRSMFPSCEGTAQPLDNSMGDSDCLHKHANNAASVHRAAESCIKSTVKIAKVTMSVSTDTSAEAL
Summary of the method: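 CHO-K1 cells stably expressing human CB1 were kept in HAM's F12 with 10% heat-inactivated dialyzed FBS and 0.8 mg/mL G-418. Cells were seeded at 50,000/well, grown 16–18 h, then preincubated 30 min at 37 °C with 0.25% fatty-acid-free BSA, IBMX 0.1 mM and RO20-1724 0.1 mM. Drugs were added for 5 min, then forskolin (10, final) for 20 min. Cells were lysed in 0.1 N HCl/0.1% Triton for cAMP ELISA. Mean ± SD, duplicate, ≥3 experiments.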

Rattus norvegicus = assay: Inhibition of 5% sucrose solution intake in Zucker fa/fa rat at 10 mg/kg, po on day 7 after 1 hr; type: functional
Summary of the method: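 Female Zucker fa/fa rats (10–12 weeks, 300–350 g) were trained on six consecutive days, without food or water during sessions. On day 7 they were randomized (n = 6/group) and dosed orally at 10 mg/kg in 0.5% CMC-Na/water (2 mL/kg). One hour later they had 5% sucrose for 4 h. Intake (g) and % inhibition vs control; mean ± SEM; one-way ANOVA with Dunnett's test.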

Question: Which Activity [1] does the source give for CN/C(=N/S(=O)(=O)c1ccc(Cl)cc1)c1cn(-c2ccc(Cl)cc2)c(-c2ccccc2)n1 here?
Answer: 0.55 pmol

Question: And the inhibition in vivo at 10 mg/kg (Rattus norvegicus)?
Answer: 6.7%

Question: How did the Activity [1] turn out when CN/C(=N/S(=O)(=O)c1ccc(Cl)cc1)C1CN(c2ccc(Cl)cc2)C(c2ccccc2)=N1 (configuration not stated) was run?
Answer: 0.94 pmol

Question: And the inhibition in vivo at 10 mg/kg (Rattus norvegicus)?
Answer: 2.2%

Question: How did the inhibition in vivo at 10 mg/kg (Rattus norvegicus) turn out when Cc1c(C(=O)NN2CCCCC2)nn(-c2ccc(Cl)cc2Cl)c1-c1ccc(Cl)cc1 [RIMONABANT HYDROCHLORIDE] was run?
Answer: 36.1%

Question: Which Activity [1] does the source give for CN/C(=N/S(=O)(=O)c1ccc(Cl)cc1)C1CN(c2ccccc2)C(c2ccc(Cl)cc2)=N1 (configuration not stated) here?
Answer: 1.22 pmol

Question: And the inhibition in vivo at 10 mg/kg (Rattus norvegicus)?
Answer: 14.4%

Question: Which Activity [1] does the source give for CN/C(=N/S(=O)(=O)c1ccc(Cl)cc1)c1nc(-c2ccccc2)c(-c2ccc(Cl)cc2)o1 here?
Answer: 0.6 pmol

Question: And the inhibition in vivo at 10 mg/kg (Rattus norvegicus)?
Answer: 4.3%

Question: Which inhibition in vivo at 10 mg/kg (Rattus norvegicus) does the source give for CN/C(=N\S(=O)(=O)c1ccc(Cl)cc1)N1C[C@H](c2ccccc2)C(c2ccc(Cl)cc2)=N1 [IBIPINABANT] here?
Answer: 37.6%

Question: How did the Activity [1] turn out when CN/C(=N/S(=O)(=O)c1ccc(Cl)cc1)c1nc(-c2ccc(Cl)cc2)c(-c2ccccc2)o1 was run?
Answer: 1.3 pmol

Question: What about the inhibition in vivo at 10 mg/kg (Rattus norvegicus) of the same molecule?
Answer: 0.6%
